Hits are enriched below; roughly 1.9% of the tested compounds scored in any of these assays.
Xi reactivation: reactivates the inactive X chromosome in mouse fibroblasts | XiGFP mouse fibroblasts, % GFP-positive cells imaging, 3 d; cells co-treated with 5-aza-dC sensitizer; scaled so ellipticine positive control = 100% | activation, % at 7.58 µM | 0.055% of 360,000 active | AID 743238;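 active = mean normalized replicate activation at least 10% and every replicate at or above 10%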
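Assay system: SV40-immortalized XiGFP fibroblast cells, line 68-5-11; buffer or medium: DMEM plus 5-aza-dC sensitizer; compound: one concentration, pinned; timing: compounds 3 days, fix/stain 15 min at room temperature; benchmarks: positive control ellipticine, 6 µM final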
DENV2 CPE rescue: protects cells from dengue virus 2 cytopathic effect. DENV2-infected cells, cytopathic effect rescue, plate reader. CPE inhibition, % at 9.99 µM. 1.7% of 350,000 active; in the data active = CPE inhibition above about 20%, passing the limit was not always enough; tested in BHK-21 cells
FN deposit inh: fibronectin deposition inhibition | AH1F fibroblasts, Alexa488-fibronectin deposition fluorescence, overnight | 0.086% of 350,000 active | inhibition, % at 12.6 µM;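 active = mean inhibition across replicates of 30% or more, regardless of how many single replicates reach that level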
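material = AH1F fibroblast monolayer depositing Alexa488-labelled fibronectin into matrix | amount = 10000 AH1F cells/well | buffer or medium = DMEM plus 2% serum, read in PBS | incubation = 1 h cell adhesion before compound, then overnight fibronectin incubation | detection = fluorescence at 485 nm excitation, 525 nm emission | evaluation = percent inhibition as loss of matrix-bound fibronectin fluorescence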
F508del corr: correctors of CFTR F508del function in bronchial epithelial cells | CFBE cells, YFP halide quenching; stimulated with forskolin plus potentiator P3; % fluorescence drop versus neutral controls | activity (quench increase), % at 7.58 µM | 0.36% of 350,000 active | AID 720511;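 active = mean added fluorescence quench of at least 8% versus neutral control, with both replicates also reaching 8%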;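 also: cells transiently co-express mutant CFTR-F508del with the halide-sensitive YFP; corrector assay measuring rescue of mutant channel to the surface after 24 h compound exposure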
Cneo AK release: causes C. neoformans cell lysis; adenylate kinase release luminescence, 4 h; normalised: neutral wells 0, clomiphene wells 100; lysis activity, % at 15 µM; 0.2% of 360,000 active;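 active = mean lysis activity across replicates of at least 80%, whatever share of replicates individually reach that level; inactive = mean lysis activity below 80%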
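Test system: log-phase Cryptococcus neoformans yeast cells. Input: 5 × 10^6 yeast cells/mL. Medium: fresh YPD growth medium. Doses: single dose. Incubation: static 4 h at 37 °C with compound, 1 h detection. Measured by: luminescent adenylate kinase detection reagent. Read-out: signal increase indicating cell lysis. Benchmarks: Clomiphene.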
PGC1a acetyl inh: lowers PGC1a acetylation signal in U2OS cells; AlphaScreen anti-acetyl-lysine; with virally co-expressed GCN5 acetyltransferase; inhibition, % at 15.6 µM; 0.17% of 350,000 active; AID 651687;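 active = every replicate shows inhibition of at least 40%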
Large screens that a line does not name were inactive; ! = not confirmed by another sample.

O=C(C[C@@H]1CC[C@@H](NS(=O)(=O)c2ccc(F)cc2)[C@H](CO)O1)N1CCc2ccccc2C1	none (no result: FN deposit inh)
O=C(Nc1ccc(Cl)c([N+](=O)[O-])c1)c1ccco1	DENV2 CPE rescue inconclusive, Cneo AK release 112
CO[C@@H]1CN(C)C(=O)c2ccc(NC(=O)Nc3ccc(Cl)cc3)cc2OC[C@H](C)N(C)C[C@@H]1C	none (no result: F508del corr, PGC1a acetyl inh)
CCOC(=O)[C@H]1[C@H]2COc3ccccc3[C@@H]2N2C(=O)[C@@H](CO)NC(=O)[C@@]12C	DENV2 CPE rescue 28.9 (no result: PGC1a acetyl inh)
CCCC(=O)Nc1ccc2c(c1)OC[C@H](C)N(C(=O)c1ccccn1)C[C@H](C)[C@@H](OC)CN(C)C2=O	none
O=C(C[C@@H]1CC[C@@H]2[C@H](COC[C@H](O)CN2Cc2nccs2)O1)NCc1ccccc1F	none
COc1cc(OC)cc(C(=O)NNC(=O)CCNC(=O)c2ccc(Br)cc2)c1	DENV2 CPE rescue inconclusive (no result: PGC1a acetyl inh)
COc1ccc(NC(=O)N(C)C[C@@H]2Oc3c(NC(=O)Nc4ccc5c(c4)OCO5)cccc3C(=O)N([C@@H](C)CO)C[C@H]2C)cc1	none (no result: FN deposit inh)
Cc1cc(C)c(C#N)c(N2CCN(c3ccccc3)CC2)n1	PGC1a acetyl inh 49
CN(C)C(=O)c1cccc(-c2ccc3c(c2)[C@@H]2[C@@H](CCN2S(=O)(=O)c2cn(C)cn2)[C@H](CO)N3)c1	none
CS(=O)(=O)Nc1ccc2c(c1)[C@H]1C[C@@H](CC(=O)NCc3ccccc3)O[C@H](CO)[C@H]1O2	none (no result: DENV2 CPE rescue)
C[C@H]1CN([C@@H](C)CO)C(=O)c2cc(NS(=O)(=O)c3ccc(Cl)cc3)ccc2O[C@@H]1CN(C)S(=O)(=O)c1cccs1	DENV2 CPE rescue 39 (no result: FN deposit inh)
CN(C)C(=O)c1cccc(-c2ccc3c(c2)[C@H]2[C@H](CCN2C(=O)c2ccccc2F)[C@H](CO)N3)c1	none
Cc1nccn1CC(O)COc1ccc(Cl)cc1Cl (stereo not drawn)	DENV2 CPE rescue 31.1
C[C@H](CO)N1C[C@H](C)[C@@H](CN(C)CC2CCOCC2)Oc2ncc(Br)cc2C1=O	PGC1a acetyl inh 88.9!
COc1ccc(S(=O)(=O)N2CC[C@H]3[C@H](CO)Nc4ccc(-c5cccc(C#N)c5)cc4[C@H]32)cc1	none
CCCCn1nc(C(=O)Nc2ccc(-n3cnnn3)cc2)c2ccccc2c1=O	DENV2 CPE rescue 57
COc1ccccc1OCCNC(=O)CCNC(=O)c1ccccc1OC	F508del corr 24
C[C@@H]1CCCCO[C@@H](CN(C)C(=O)NC2CCCCC2)[C@H](C)CN([C@H](C)CO)C(=O)c2cc(NS(C)(=O)=O)ccc2O1	none
COC(=O)Cn1c(=NC(=O)c2cc(-c3cccs3)nc3ccccc23)sc2cc(S(N)(=O)=O)ccc21	F508del corr 9.5 (no result: Cneo AK release, PGC1a acetyl inh)
CO[C@@H]1CN(C)C(=O)c2ccc(NC(C)=O)cc2OC[C@@H](C)N(Cc2ccncc2)C[C@@H]1C	none (no result: DENV2 CPE rescue, F508del corr, Cneo AK release, PGC1a acetyl inh)
COc1ccc(NC(=O)c2cc(C3CCCCN3C(=O)c3cc(C(C)(C)C)nn3C)on2)c(C)c1 (stereo not drawn)	DENV2 CPE rescue 48.0
Cc1c(C)c2ccc(OC(C)C(=O)NC3CC(C)(C)NC(C)(C)C3)cc2oc1=O (stereo not drawn)	none
Cc1ccc(S(=O)(=O)NCC[C@@H]2CC[C@H](NC(=O)NC(C)C)[C@H](CO)O2)cc1	none
C[C@@H]1CN([C@H](C)CO)C(=O)c2cc(N(C)C)ccc2O[C@@H](C)CCCCO[C@H]1CN(C)Cc1ccccc1	none (no result: FN deposit inh)
C=CCN1C(=O)c2ccccc2Sc2ccc(C(=O)NCC(OC)OC)cc21	DENV2 CPE rescue 29 (no result: F508del corr)
CNC[C@H]1Oc2c(NC(=O)NC(C)C)cccc2C(=O)N([C@H](C)CO)C[C@@H]1C	none (no result: FN deposit inh)
CC(=O)N1[C@H](CO)[C@H](c2ccc(C3=CCCC3)cc2)C12CN(C(=O)NC(C)C)C2	none (no result: Cneo AK release)
C[C@H]1CN([C@@H](C)CO)C(=O)c2cccc(NC(=O)C3CC3)c2O[C@@H]1CN(C)C	DENV2 CPE rescue 23.3 (no result: FN deposit inh)
C[C@@H]1CN([C@H](C)CO)C(=O)c2cc(NC(=O)Nc3cccc4ccccc34)ccc2O[C@H]1CN(C)S(=O)(=O)c1ccccc1	none (no result: FN deposit inh)
COc1ccccc1S(=O)(=O)Nc1ccc2c(c1)C(=O)N(C)C[C@H](OC)[C@@H](C)CN[C@@H](C)CO2	none

Source: PubChem BioAssay
